Source: ChEMBL document CHEMBL1152290, “Bis-pyranobenzoquinones as a new family of reversal agents of the multidrug resistance phenotype mediated by P-glycoprotein in mammalian cells and the protozoan parasite Leishmania” (J Med Chem, 2008)
Each block holds one molecule with its values, some of them ahead of it. The source made the active and inactive calls. The rule behind the calls is not given here.

Assays:
Leishmania tropica [1] = assay: Growth inhibition of wild type Leishmania tropica promastigotes at 10 uM after 72 hrs by MTT assay relative to control; assay type: functional; settings: read-out: GI
Summary of the method: (§1)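 L. tropica promastigotes in log phase were resuspended at 6×10^6 cells/mL in modified RPMI 1640 with 20% heat-inactivated FBS and exposed to compound for 72 h at 28 °C. Viability was read by MTT. The resistant line overexpresses a Pgp-like transporter and is maintained in 150 µM daunorubicin.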

Leishmania tropica [2] = assay: Growth inhibition of Leishmania tropica promastigotes expressing MDR1 at 10 uM after 72 hrs by MTT assay in presence of daunorubicin relative to control; assay type: functional; settings: for inhibition of growth at 10 µM: MDR1, 72 h, read-out: GI; summary of the method: as §1
NIH3T3 [3] = assay: Resistance index, ratio of IC50 for mouse NIH/3T3 cells expressing MDR1 to IC50 for wild type mouse NIH/3T3 cells
Summary of the method: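 Cells were plated at 3.5×10^3 per well and attached for 24 h. MDR1 and wild-type NIH-3T3 cells were exposed for 72 h at 37 °C to increasing daunorubicin, with or without 10, 3 or 1 µM modulator. Growth was read by MTT, and IC50 came from four-parameter logistic fits. RI is the IC50 in MDR1 cells divided by the IC50 in wild-type cells. Three independent experiments.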

[4] = Intrinsic cytotoxicity against wild type mouse NIH/3T3 cells after 72 hrs by MTT assay; assay type: cell-based; settings: NIH3T3, 72 h
NIH3T3 [5] = assay: Intrinsic cytotoxicity against mouse NIH/3T3 cells overexpressing MDR1 after 72 hrs by MTT assay; assay type: functional, cell-based; settings: NIH3T3, 72 h
[6] = biological target: T1, ATP-dependent translocase ABCB1 (Homo sapiens, UniProt P08183); assay: Inhibition of human MDR1 overexpressed in mouse NIH/3T3 cells assessed as daunorubicin accumulation at 10 uM by spectrofluorimetry; assay type: cell-based; settings: nih3t3, 10 µM
Summary of the method: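 NIH-3T3 cells transfected with human MDR1-G185 were incubated 2 h at 37 °C with 10 µM daunorubicin, with or without 10 µM compound, in DMEM plus 10% HIFBS. Cells were washed twice, lysed in SDS/Tris buffer pH 7.4 overnight at 4 °C, and read by plate fluorometry. Uptake is expressed relative to wild-type NIH-3T3 accumulation (100%). Three independent experiments, ±SD.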

[7] = Intrinsic cytotoxicity against wild type mouse NIH/3T3 cells at 10 uM after 72 hrs by MTT assay; assay type: cell-based, NIH3T3; settings: wild type NIH/3T3 cells, read-out: INH
Summary of the method: (§2)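 Wild-type or MDR1 NIH-3T3 cells were plated at 3.5×10^3 per well and allowed to attach for 24 h at 37 °C under 5% CO2. Compound was then added at 10 µM and intrinsic cytotoxicity was measured by MTT colorimetric assay. Mean ±SD of three independent experiments performed in triplicate.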

[8] = biological target: T1, ATP-dependent translocase ABCB1; assay: Inhibition of human MDR1 overexpressed in mouse NIH/3T3 cells assessed as daunorubicin accumulation by flow cytometry relative to control; assay type: cell-based; settings: nih3t3
Summary of the method: (§3)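 MDR1 and wild-type NIH-3T3 cells were incubated 0.5 h at 37 °C in DMEM plus 10% HIFBS with 2 µM daunorubicin and varying compound concentrations. Cells were washed, trypsinized, taken up in cold PBS, gated to exclude debris, and FL2 fluorescence was measured. Signals were converted to % Pgp inhibition normalized to wild type and fitted to y = Bmax·x/(Ki + x). Three experiments in triplicate.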

NIH3T3 [9] = assay: Intrinsic cytotoxicity against mouse NIH/3T3 cells overexpressing MDR1 at 10 uM after 72 hrs by MTT assay; assay type: functional; settings: NIH3T3, 72 h; summary of the method: as §2
[10] = biological target: T2, Broad substrate specificity ATP-binding cassette transporter ABCG2 (Homo sapiens, UniProt Q9UNQ0); assay: Inhibition of BCRP expressed in HEK293 cells assessed as mitoxantrone accumulation at 10 uM by spectrofluorimetry; assay type: cell-based; settings: hek293, 10 µM
T2 sequence (Q9UNQ0 whole entry): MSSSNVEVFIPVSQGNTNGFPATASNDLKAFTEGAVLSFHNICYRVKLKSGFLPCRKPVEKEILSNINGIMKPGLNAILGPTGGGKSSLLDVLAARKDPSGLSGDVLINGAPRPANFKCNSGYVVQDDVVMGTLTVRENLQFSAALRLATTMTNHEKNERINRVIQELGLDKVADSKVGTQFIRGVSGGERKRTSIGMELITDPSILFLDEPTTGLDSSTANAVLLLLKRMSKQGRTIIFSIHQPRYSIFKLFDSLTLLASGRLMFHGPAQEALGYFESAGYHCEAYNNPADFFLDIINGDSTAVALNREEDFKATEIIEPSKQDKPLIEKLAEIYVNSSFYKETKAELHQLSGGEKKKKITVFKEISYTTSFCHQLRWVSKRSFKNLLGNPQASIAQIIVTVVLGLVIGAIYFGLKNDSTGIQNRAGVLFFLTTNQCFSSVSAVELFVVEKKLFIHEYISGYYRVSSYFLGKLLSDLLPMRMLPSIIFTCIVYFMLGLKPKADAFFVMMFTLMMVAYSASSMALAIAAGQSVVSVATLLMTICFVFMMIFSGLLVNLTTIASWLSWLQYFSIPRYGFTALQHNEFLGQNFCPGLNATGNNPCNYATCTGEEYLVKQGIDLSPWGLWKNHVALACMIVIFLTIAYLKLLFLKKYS
Summary of the method: (§4)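 Transfected cell monolayers were incubated 2 h at 37 °C with or without 10 µM compound in DMEM plus 10% HIFBS. Substrates were 5 µM mitoxantrone for HEK293-BCRP (R482) or 2 µM calcein-AM for 2008-MRP1. Cells were washed twice, lysed overnight at 4 °C in the dark in 20 mM Tris-HCl pH 7.4 with 0.2% SDS, and lysate fluorescence was read on a microplate spectrofluorometer.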

[11] = biological target: T1, ATP-dependent translocase ABCB1; assay: Inhibition of human MDR1 overexpressed in mouse NIH/3T3 cells assessed as daunorubicin accumulation by flow cytometry; assay type: cell-based, NIH3T3; summary of the method: as §3
[12] = biological target: Multidrug resistance-associated protein 1 (Homo sapiens, UniProt P33527); assay: Inhibition of MRP1 expressed in human 2008 cells assessed as calcein-AM accumulation at 10 uM by spectrofluorimetry; assay type: cell-based; settings: human, 2008, 10 µM; summary of the method: as §4
[13] = Intrinsic cytotoxicity against wild type mouse NIH/3T3 cells at 3 uM after 72 hrs by MTT assay; settings: wild type NIH/3T3 cells
NIH3T3 [14] = assay: Intrinsic cytotoxicity against mouse NIH/3T3 cells overexpressing MDR1 at 3 uM after 72 hrs by MTT assay; assay type: functional; settings: NIH3T3, 72 h

Sequence of Multidrug resistance-associated protein 1 (P33527 whole entry): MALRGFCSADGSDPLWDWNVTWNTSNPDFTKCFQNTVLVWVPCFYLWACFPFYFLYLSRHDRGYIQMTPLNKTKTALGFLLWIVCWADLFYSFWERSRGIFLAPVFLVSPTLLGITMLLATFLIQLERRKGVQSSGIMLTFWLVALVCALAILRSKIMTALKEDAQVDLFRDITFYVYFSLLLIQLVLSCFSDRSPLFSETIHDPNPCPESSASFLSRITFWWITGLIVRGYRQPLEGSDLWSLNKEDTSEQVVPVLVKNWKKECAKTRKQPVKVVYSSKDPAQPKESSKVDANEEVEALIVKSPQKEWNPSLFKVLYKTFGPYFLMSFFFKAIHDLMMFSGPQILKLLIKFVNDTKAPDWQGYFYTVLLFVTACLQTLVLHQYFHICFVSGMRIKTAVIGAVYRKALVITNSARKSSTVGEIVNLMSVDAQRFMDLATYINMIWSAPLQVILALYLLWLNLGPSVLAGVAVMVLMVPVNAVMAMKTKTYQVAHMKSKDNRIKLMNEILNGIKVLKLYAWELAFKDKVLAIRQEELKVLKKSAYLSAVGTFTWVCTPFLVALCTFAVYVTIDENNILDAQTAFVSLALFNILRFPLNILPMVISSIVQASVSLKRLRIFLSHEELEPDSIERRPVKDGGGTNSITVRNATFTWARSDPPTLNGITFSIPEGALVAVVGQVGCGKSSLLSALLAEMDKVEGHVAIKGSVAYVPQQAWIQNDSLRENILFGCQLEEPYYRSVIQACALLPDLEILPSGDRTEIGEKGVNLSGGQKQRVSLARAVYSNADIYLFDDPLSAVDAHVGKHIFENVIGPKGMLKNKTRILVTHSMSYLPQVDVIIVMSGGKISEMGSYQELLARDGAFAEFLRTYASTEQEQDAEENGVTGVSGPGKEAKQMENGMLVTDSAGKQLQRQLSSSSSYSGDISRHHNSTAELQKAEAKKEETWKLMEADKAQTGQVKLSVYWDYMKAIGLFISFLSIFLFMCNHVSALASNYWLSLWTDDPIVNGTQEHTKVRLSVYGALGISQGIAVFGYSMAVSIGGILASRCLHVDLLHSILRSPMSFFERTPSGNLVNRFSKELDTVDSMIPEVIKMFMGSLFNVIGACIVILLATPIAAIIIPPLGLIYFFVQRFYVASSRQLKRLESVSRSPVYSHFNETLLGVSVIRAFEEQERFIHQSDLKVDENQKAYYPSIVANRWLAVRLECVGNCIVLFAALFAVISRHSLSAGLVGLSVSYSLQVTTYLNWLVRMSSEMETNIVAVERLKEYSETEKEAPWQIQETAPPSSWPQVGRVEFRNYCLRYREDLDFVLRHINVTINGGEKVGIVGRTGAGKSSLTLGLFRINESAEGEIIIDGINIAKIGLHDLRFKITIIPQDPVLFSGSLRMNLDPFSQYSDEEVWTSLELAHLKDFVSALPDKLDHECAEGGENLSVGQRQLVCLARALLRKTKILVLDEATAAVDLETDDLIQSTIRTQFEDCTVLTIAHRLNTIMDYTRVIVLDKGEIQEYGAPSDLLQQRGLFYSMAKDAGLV
T1 sequence (P08183 whole entry): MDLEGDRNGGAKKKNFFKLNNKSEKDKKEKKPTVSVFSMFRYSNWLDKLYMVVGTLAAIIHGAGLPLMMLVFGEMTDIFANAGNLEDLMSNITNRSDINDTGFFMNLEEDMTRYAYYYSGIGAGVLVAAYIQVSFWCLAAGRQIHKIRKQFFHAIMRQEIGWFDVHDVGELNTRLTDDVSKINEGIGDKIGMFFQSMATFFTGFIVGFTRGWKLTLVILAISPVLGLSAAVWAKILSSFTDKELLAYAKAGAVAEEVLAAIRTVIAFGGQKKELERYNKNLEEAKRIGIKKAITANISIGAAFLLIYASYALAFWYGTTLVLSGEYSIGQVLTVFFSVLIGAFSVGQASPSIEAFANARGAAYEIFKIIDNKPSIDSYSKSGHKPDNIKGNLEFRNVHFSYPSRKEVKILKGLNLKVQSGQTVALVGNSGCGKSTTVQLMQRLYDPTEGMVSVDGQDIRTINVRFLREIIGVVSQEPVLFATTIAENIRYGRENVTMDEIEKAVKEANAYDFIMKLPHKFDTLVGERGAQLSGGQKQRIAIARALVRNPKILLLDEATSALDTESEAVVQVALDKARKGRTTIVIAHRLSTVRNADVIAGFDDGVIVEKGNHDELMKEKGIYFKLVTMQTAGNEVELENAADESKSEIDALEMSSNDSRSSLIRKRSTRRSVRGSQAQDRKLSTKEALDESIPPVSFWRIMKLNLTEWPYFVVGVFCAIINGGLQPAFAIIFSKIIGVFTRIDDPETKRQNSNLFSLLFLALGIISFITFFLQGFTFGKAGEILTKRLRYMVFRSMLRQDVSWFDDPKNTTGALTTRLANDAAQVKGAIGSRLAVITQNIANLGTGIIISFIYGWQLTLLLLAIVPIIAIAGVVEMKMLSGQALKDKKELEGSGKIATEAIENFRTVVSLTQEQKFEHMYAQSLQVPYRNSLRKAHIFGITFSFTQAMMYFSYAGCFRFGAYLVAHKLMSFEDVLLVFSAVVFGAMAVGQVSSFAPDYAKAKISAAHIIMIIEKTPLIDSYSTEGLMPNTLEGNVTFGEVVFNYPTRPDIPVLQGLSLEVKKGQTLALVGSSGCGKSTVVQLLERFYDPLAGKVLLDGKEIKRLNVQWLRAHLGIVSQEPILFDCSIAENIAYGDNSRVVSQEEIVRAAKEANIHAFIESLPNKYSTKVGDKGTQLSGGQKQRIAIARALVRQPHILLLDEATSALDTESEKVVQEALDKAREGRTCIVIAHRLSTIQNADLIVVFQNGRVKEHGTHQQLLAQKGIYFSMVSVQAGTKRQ

SMILES: CC1(C)OC2=C(C(=O)C(=O)C3=C2OC(C)(C)[C@H]2COc4ccc(Br)cc4[C@@H]32)[C@@H]2c3cc(Br)ccc3OC[C@@H]21
inhibition of growth at 10 µM (Leishmania tropica [1]): 75%
inhibition of growth at 10 µM (Leishmania tropica [2]): > 75%

SMILES: CC1(C)OC2=C(C(=O)C(=O)C3=C2OC(C)(C)[C@H]2COc4c(Br)cc(Br)cc4[C@@H]32)[C@H]2c3cc(Br)cc(Br)c3OC[C@H]21
Activity (Leishmania tropica [2]): inactive

SMILES: C[C@H]1CC[C@@H]2[C@@H]1C1=C(OC2(C)C)C2=C(C(=O)C1=O)[C@H]1[C@@H](CC[C@@H]1C)C(C)(C)O2
inhibition of growth at 10 µM (Leishmania tropica [2]): > 75%

SMILES: C[C@@H]1CC[C@H]2[C@H](C1)C1=C(OC2(C)C)C2=C(C(=O)C1=O)[C@H]1C[C@@H](C)CC[C@@H]1C(C)(C)O2
inhibition of growth at 10 µM (Leishmania tropica [2]): > 75%

SMILES: CC1(C)OC2=C(C(=O)C(=O)C3=C2OC(C)(C)[C@H]2COc4c(Br)cc(Br)cc4[C@@H]32)[C@@H]2c3cc(Br)cc(Br)c3OC[C@@H]21
Activity (Leishmania tropica [2]): inactive

SMILES: CC1(C)OC2=C(C(=O)C3=C(C2=O)[C@H]2c4cc(Br)ccc4OC[C@H]2C(C)(C)O3)[C@H]2c3cc(Br)ccc3OC[C@H]21
Activity (Leishmania tropica [2]): inactive

SMILES: COc1cccc2c1C(=O)c1c(O)c3c(c(O)c1C2=O)C[C@@](O)(C(C)=O)C[C@@H]3O[C@H]1C[C@H](N)[C@H](O)[C@H](C)O1 [DAUNORUBICIN]
Ratio IC50 (NIH3T3 [3]): 23
IC50 [4]: 44 nM
IC50 (NIH3T3 [5]): 1010 nM

Activity [6]: Active
inhibition (INH) [8]: 105.8%
Ki [11]: 420 nM
Activity [12]: Not Active
SMILES: COc1ccc2c(c1)OC[C@H]1[C@@H]2C2=C(OC1(C)C)C1=C(C(=O)C2=O)[C@H]2c3ccc(OC)cc3OC[C@H]2C(C)(C)O1
cytotoxicity at 72 h, 10 µM [7]: 9.7%
Activity (Leishmania tropica [2]): inactive
inhibition at 10 µM (NIH3T3 [9]): 3.5%
Activity [10]: Not Active

SMILES: COc1ccc(CCN(C)CCCC(C#N)(c2ccc(OC)c(OC)c2)C(C)C)cc1OC (stereo not drawn)
inhibition at 10 µM (NIH3T3 [9]): 11.2%

SMILES: CC1(C)OC2=C(C(=O)C(=O)C3=C2OC(C)(C)[C@H]2COc4ccc5ccccc5c4[C@@H]32)[C@@H]2c3c(ccc4ccccc34)OC[C@@H]21
inhibition of growth at 10 µM (Leishmania tropica [2]): 100%

SMILES: CC1(C)OC2=C(C(=O)C(=O)C3=C2OC(C)(C)[C@H]2COc4ccc(Br)cc4[C@@H]32)[C@H]2c3cc(Br)ccc3OC[C@H]21
Activity (Leishmania tropica [2]): inactive

Activity [6]: Active
inhibition (INH) [8]: 72%
Ki [11]: 770 nM
Activity [12]: Not Active
SMILES: C[C@@H]1CC[C@@H]2[C@@H](C1)C1=C(OC2(C)C)C(=O)C2=C(OC(C)(C)[C@@H]3CC[C@@H](C)C[C@@H]23)C1=O
cytotoxicity at 72 h, 10 µM [7]: 0%
inhibition at 10 µM (NIH3T3 [9]): 18.1%
Activity [10]: Not Active

SMILES: O[C@@H](COc1cccc2ncccc12)CN1CCN([C@@H]2c3ccccc3[C@@H]3[C@H](c4ccccc42)C3(F)F)CC1 [ZOSUQUIDAR]
cytotoxicity at 72 h, 3 µM [13]: 2.4%
inhibition at 3 µM (NIH3T3 [14]): 3.1%
cytotoxicity at 72 h, 10 µM [7]: 2.4%
inhibition at 10 µM (NIH3T3 [9]): 3.1%

Activity [6]: Active
inhibition (INH) [8]: 104.3%
Ki [11]: 510 nM
Activity [12]: Not Active
SMILES: COc1ccc2c(c1)OC[C@@H]1[C@H]2C2=C(OC1(C)C)C(=O)C1=C(OC(C)(C)[C@@H]3COc4cc(OC)ccc4[C@H]13)C2=O
cytotoxicity at 72 h, 10 µM [7]: 6.5%
Activity (Leishmania tropica [2]): inactive
inhibition at 10 µM (NIH3T3 [9]): 0%
Activity [10]: Not Active

Activity [6]: Active
inhibition (INH) [8]: 112.5%
Ki [11]: 1040 nM
Activity [12]: Not Active
SMILES: COc1ccc2c(c1)OC[C@H]1[C@@H]2C2=C(OC1(C)C)C1=C(C(=O)C2=O)[C@@H]2c3ccc(OC)cc3OC[C@@H]2C(C)(C)O1
cytotoxicity at 72 h, 10 µM [7]: 24.7%
inhibition of growth at 10 µM (Leishmania tropica [2]): > 75%
inhibition at 10 µM (NIH3T3 [9]): 10.8%
Activity [10]: Not Active
